Measured values reported in ChEMBL document CHEMBL4513216, “Probing the Open Global Health Chemical Diversity Library for Multistage-Active Starting Points for Next-Generation Antimalarials” (ACS Infect Dis, 2020).

Assay: Toxicity liver stage against HepG2, at 10uM
Assay type: cell-based
Set-up: test concentration 10 uM, cell line HepG2-A16-CD81EGFP
Details: human, HepG2-A16-CD81EGFP cells; read-out: INHIBITION
Summary of the method: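 Uninfected HepG2-A16-CD81EGFP cells, 3 × 10^3 per well, 1536-well, plated on prespotted compound at 10 μM final, parasite-free screening media added to match infected plates; puromycin 10 μM positive, DMSO 0.5% negative; run in parallel with 48 h PbLuc assay at 37 °C, 5% CO2; viability by CellTiter-Glo luminescence, normalized to controls.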

| SMILES | cytotoxicity at 10 µM |
| --- | --- |
| Cn1c(CC(=O)O)c(Sc2ccccc2)c2ccccc21 | 4.35% |
| COc1cccc(CNc2c(O)c(=O)c2=O)c1 | 5.78% |
| COc1ccc(C)cc1NC(=O)Nc1cnc(O)nc1O | -3.79% |
| CC1=C(c2ccc(F)cc2)S(=O)(=O)N=C1N1CCc2ccccc21 | -1.29% |
| COCC(O)CN1CCC(=O)N(CC(=O)C(C)(C)C)Cc2ccccc21 (centres undefined) | 6.31% |
| CC(C)CC(=O)N1CC(=O)N(CCc2ccccc2)CC(O)C1 (centres undefined) | -6.4% |
| CCOC(=O)N1CC(=O)N(Cc2cccc(OC)c2OC)CC(O)C1 (centres undefined) | -3.66% |
| O=C(Cc1csc(-c2ccccc2F)n1)NCc1cccc(C(=O)O)c1 | -5.48% |
| O=C(c1ccccc1F)N1CCN(c2ccc(-n3cccn3)nn2)CC1 | -18.3% |
| O=S(=O)(C1CC1)N1CCC(Cn2cccn2)CC1 | -8.29% |
| O=S(=O)(c1ccccc1Br)N1CCC2(CC1)OCCS2 | -1.86% |
| COCCN(Cc1ccoc1)S(=O)(=O)c1ccc(F)c(C)c1 | -7.15% |
| O=C(NCC1CC1)[C@@H]1C[C@@H]2CCN(Cc3ccccc3)C[C@H]2O1 | 4.21% |
| c1coc(CN2CC[C@@H]3O[C@@H](COCc4ccncc4)CC[C@@H]32)c1 | -155% |
| COCC1COCCC12CCN(C(=O)Cc1ccc(F)cc1)CC2 (centres undefined) | 1.68% |
| Cc1ccc(S(=O)(=O)N2Cc3c(CN(C)C)nn(C)c3C2)cc1 | 2.32% |
| O=C1CCCN1CC1CN(C(=O)C2CCOCC2)Cc2nccn2C1 (centres undefined) | 3.33% |
| C[C@H](NC(=O)OC(C)(C)C)c1nnc(S(=O)(=O)Cc2cccc(F)c2)o1 | -6.91% |
| O=C(O)C1CCN(C(=O)Cn2ccc3c(Cl)cccc32)CC1 | -3.91% |
| Cc1nc(CN2C(=O)C[C@@H]3[C@@H]2CCN3C(=O)C2CCOCC2)cs1 | -10.8% |
| CC(C)NC(=O)C1CN(C(=O)c2ccc(F)cc2)CC12CCOCC2 (centres undefined) | 1.08% |
| CC(=O)c1cccc(S(=O)(=O)NCCNC(=O)c2snnc2C)c1 | -0.302% |

| SMILES | cytotoxicity at 10 µM |
| --- | --- |
| CCn1nccc1CN(C)c1nc(N)nc2c1nc(C)n2C | -4.83% |
| CSCc1cccc(S(=O)(=O)NCCO)c1 | -0.138% |
| CCOc1ccc2oc(-c3cnn(C)c3C)c(O)c(=O)c2c1 | 7.72% |
| CC(C)n1cc(S(=O)(=O)N2CCCCC2)cn1 | 2.53% |
| Cc1noc(C)c1C(=O)N[C@@H]1CC[C@@H](Oc2ccccc2)[C@@H]1O | 0.395% |
| CS(=O)(=O)N1CCCCC1c1ccc(Nc2cnccn2)nc1 (centres undefined) | 6.39% |
| O=C(C1CCCC1)N1CCCC([C@@H]2C[C@H](C(F)F)n3ncnc3N2)C1 (some centres undefined) | 4.54% |
| CN(C)C(=O)c1c[nH]nc1-c1ccc(CNC(=O)c2cnccn2)cc1 | -0.56% |
| CNc1ncccc1CN1CCN(C)CC(C(=O)N(C)C)C1 (centres undefined) | 16.1% |
| CNC(=O)c1sc2ccccc2c1C1CCN(c2nc(C)cc(C)n2)C1 (centres undefined) | 4.93% |
| CN(C)c1ccc(CC2CCN(c3cnccn3)C2)nn1 (centres undefined) | 2.97% |
| Cc1c(NC(=O)CN2CCC(Oc3cnccn3)CC2)cnn1C | -4.68% |
| Cc1noc(C)c1C(=O)N1CCCC1(C)C(=O)NC1CCCC1 (centres undefined) | -1.33% |
| Cc1nc(Nc2ncccn2)cc(C2CCCN2C)n1 (centres undefined) | -16.5% |
| CN(C)C(=O)CN1CCC(c2cncc(-c3cccc(Cl)c3)n2)CC1 | -33.3% |
| Cc1cc2c(=O)n3c(nc2s1)CCN(C(=O)c1ccn(C)n1)CC3 | -9.68% |
| Cc1cc(N)cc(C2CN(Cc3cc[nH]n3)CCO2)n1 (centres undefined) | -29.1% |
| Cc1nc(NC2CCCC2)cc(C2CCN2C(=O)c2cnn(C)c2)n1 (centres undefined) | 8.89% |
| O=S1(=O)NC2(CCCN(Cc3ccc(F)cc3)C2)COc2ccccc21 (centres undefined) | 7.63% |
| CC(C)(C)C(O)CN1CCN(Cc2ccc(C#N)cc2)CC1 (centres undefined) | -8.88% |
| CCC(=O)N1CCN(C(=O)NCc2c(C)cc(C)cc2C)CC1 | 6.12% |
| CCn1nnnc1-c1cccc(NC(=O)CCn2cc(C)cn2)c1 | 1.66% |

| SMILES | cytotoxicity at 10 µM |
| --- | --- |
| Cc1nc(C(C)NC(=O)NCc2nccn2CC(C)C)cs1 (centres undefined) | -20.7% |
| CN(C)C(=O)Cc1ccccc1NCc1noc(-c2ccccc2)n1 | 6.95% |
| Clc1snnc1CN(Cc1cccs1)C1CC1 | -8.78% |
| CSCC(=O)N1CCOC(c2nc(C(C)(C)C)n[nH]2)C1 (centres undefined) | -9.58% |
| Cc1ccc(CNC(=O)COc2ccc3c(c2)OCC3O)cc1 (centres undefined) | -5.67% |
| Cc1ccccc1Cn1cnc2oc(C)c(C(=O)O)c2c1=O | -1.49% |
| COc1ccc(NC(=O)N(C)Cc2ccco2)cn1 | -11.8% |
| CSCC(C)(O)CNC(=O)c1cccc(Cl)c1Cl (centres undefined) | 0.126% |
| Cc1ccc(C(=O)Nc2cnn(CC(=O)NC3CCCC3)c2)c(=O)[nH]1 | -4.09% |
| COCC(=O)N(C)Cc1ccc(F)c(F)c1 | -140% |
| CCCc1n[nH]c(C2CN(C(=O)CCn3cc(C)cn3)CCO2)n1 (centres undefined) | 10.3% |
| Cc1ccc(NC(C)C(=O)NCc2cccs2)cc1Cl (centres undefined) | -2.27% |
| FC(F)(F)CN1CCC(CCNc2ncccn2)CC1 | -3.94% |
| Cc1cnn(CCCNC(=O)C2CCCCN2Cc2ccncc2)c1 (centres undefined) | -7.85% |
| Cc1cnn(CCCNC(=O)C2CCCCN2Cc2cccnc2)c1 (centres undefined) | -8.97% |
| C[C@@H]1CN(Cc2ccccc2)CCN1C(=O)NCc1nccs1 | -142% |
| CC(C)c1ccc(O)c(C(=O)NC2CCN(c3ncccn3)CC2)c1 | 9.81% |
| COc1nc(C)ccc1CNC(=O)NC(C)Cc1c(C)nn(C)c1C (centres undefined) | 8.37% |
| CCOCC1CCN(C(=O)c2sc(C)cc2OC(F)F)CC1 | 7.95% |
| CCN1CCN(C(=O)C(C)SC)CC1 (centres undefined) | 11.4% |
| CCOc1cc(C(=O)O)cc(-c2ccccc2)c1OC | -9.88% |
| CN(C)C(=O)c1cccc(NC(=O)N2CCCC(C(F)(F)F)C2)c1 (centres undefined) | 6.37% |

| SMILES | cytotoxicity at 10 µM |
| --- | --- |
| COCCCN1CCCN(C(C)C(=O)Nc2ccnn2C(C)C)CC1 (centres undefined) | -8.8% |
| CC(NCC1=Cc2cc(Cl)ccc2OC1)c1nnc2n1CCCC2 (centres undefined) | -11.4% |
| Cc1cc(CN2CCc3nn(C)c(=O)cc3C2)on1 | -8.17% |
| CS(=O)(=O)N1CCc2c(cccc2NC(=O)CC(F)(F)F)C1 | 5.06% |
| Cn1ccnc1CN1C[C@@H](CN2CCCC2)[C@@H](CO)C1 | 4.34% |
| Cc1cc2ccccc2n1CCC(=O)NCCCc1nnc(N)s1 | 19.6% |
| c1cc(CN2CCC(Cc3noc(C4CC4)n3)CC2)c2c(c1)OCO2 | 7.69% |
| O=C(COCc1ccccc1)N1CCCC(OCc2cccnc2)C1 (centres undefined) | -2.65% |
| Cc1ccc(OC2(C(=O)O)CCN(C(=O)c3cccs3)CC2)cn1 | 0.92% |
| CC(=O)c1cc(CC(=O)NCc2cccc(F)c2F)cs1 | 2.95% |
| CN(Cc1cnc(N)nc1)C(=O)c1coc(COc2cccc(F)c2)n1 | 0.998% |
| CC(C)n1ccnc1C1CCCN(c2cncc(N(C)C)n2)C1 (centres undefined) | 10.1% |
| CSCCCNc1nccc(-c2cc(C(=O)O)ccn2)n1 | 3.49% |
| CCN(Cc1nc(COC)no1)Cc1cc2ccc(F)cc2[nH]c1=O | 2.03% |
| CCn1c(C)cc(C(=O)N2C[C@@H](C(=O)O)[C@H](c3ccccc3C)C2)c1C | -7.71% |
| CCn1c(CC2CCN(S(=O)(=O)N3CCCCC3)CC2)nn(C)c1=O | 1.58% |
| Cc1cccnc1C(Nc1nccc(C2CCCC2)n1)C1CC1 (centres undefined) | -121% |
| COCCc1noc(Cn2ccc3ccccc3c2=O)n1 | 0.0869% |
| O=C1CCC2(CCNCC2)CN1Cc1nncn1CCc1ccccc1 | -10.1% |
| CN(Cc1n[nH]c2c1CCC2)C(=O)CCc1cc2n(n1)CCCNC2 | -0.861% |
| CN(C)C(=O)N1CCN(Cc2nc3ccccc3[nH]2)[C@H]2CS(=O)(=O)C[C@H]21 | -150% |
| COc1ccc([C@@H]2CN(C(=O)CCC(F)(F)F)C[C@H]2NC(C)=O)cc1 | 2.12% |

| SMILES | cytotoxicity at 10 µM |
| --- | --- |
| CC(=O)N1CCN(CC2CCOc3ccccc3C2)CC1 (centres undefined) | 7.68% |
| Cc1ccc2cc(CNCCCN3CCOCC3)c(=O)[nH]c2c1 | -0.336% |
| CC(=O)Nc1nc(CN2CCCCC2Cn2cncn2)cs1 (centres undefined) | 1.12% |
| CCN(CCCNCc1c(C)nn(C)c1N(C)C)S(C)(=O)=O | -6.89% |
| CC(O)CN1CCC(CNCc2ccccc2C(F)(F)F)CC1 (centres undefined) | -9.27% |
| O=C(O)[C@@H]1CCCN1c1nccc(Nc2ccccc2)n1 | 12.2% |
| CCN(CC)CC1CN(CCc2ccccc2)Cc2nccn2C1 (centres undefined) | -9.61% |
| CCN(CC)Cc1cn2c(n1)CN(C1CCOC1)CC2 (centres undefined) | 4.12% |
| O=C1CC[C@H]2[C@H](CCN2c2ncc(F)cn2)N1c1cccnc1 | 0.864% |
| COCC(=O)N1CCC2(CC1)COCCN2CCN(C)C | -3.28% |
| Cc1ccc(CN2CC[C@H]3OCC[C@@]3(C(=O)N3CCCO3)C2)o1 | 8.83% |
| CN1CCN(C(=O)NC2CC2)Cc2cccnc21 | -2.96% |
| COCCN1CC[C@H](O)[C@@H]1Cc1ccccc1 | -10% |
| Cc1ccc(N2CCC3(CCN(C(=O)c4ccccn4)CC3)CC2)nn1 | 0.255% |
| COc1cc(N2C[C@H]3CN(C(=O)c4cccnc4)C[C@H]3C2)ncn1 | -141% |
| COCCNC(=O)[C@H]1CC[C@@H]2[C@@H](CCN2c2ncc(F)cn2)O1 | -2.25% |
| COCCNC(=O)[C@@H]1CC[C@@H]2[C@@H](CCN2c2ncc(F)cn2)O1 | -0.554% |
| c1ccc(CN2CCc3ncnc(C4CC4)c3CC2)cc1 | -156% |
| O=C(C1CC=CC1)N1C[C@@H](OCc2cccnc2)[C@H]2OCCC[C@H]21 | 2.74% |
| CN(C)C(=O)CO[C@H]1CN(Cc2nccs2)[C@@H]2COC[C@H]12 | 5.08% |
| Cc1c(Cl)cccc1S(=O)(=O)N1C[C@H]2CC[C@@H](C1)N(C)C2=O | 3.42% |
